Measurements taken from ChEMBL document CHEMBL4152289, “Novel 8-nitroquinolin-2(1H)-ones as NTR-bioactivated antikinetoplastid molecules: Synthesis, electrochemical and SAR study” (Eur J Med Chem, 2018).

Legend:
[1] = system: Trypanosoma brucei brucei; test: Antitrypanosomal activity against trypomastigote stage of Trypanosoma brucei brucei AnTat 1.9 assessed as decrease in parasite viability after 69 hrs by Alamar Blue assay; assay type: functional, organism-based; details: AnTat 1.9, 69 h
[2] = system: Leishmania infantum; test: microbe, parasite or virus in culture; assay type: functional, organism-based; details: MHOM/MA/67/ITMAP-263, 48 h
[3] = system: HepG2; test: Cytotoxicity against human HepG2 cells assessed as decrease in cell viability after 72 hrs by MTT assay; details: hepg2, 72 h
[4] = system: Salmonella typhimurium; test: Mutagenicity in Salmonella typhimurium TA97a at […] preincubated for 1 hr with S9 mix followed by addition of molten top agar and measured 48 hrs post dark incubation by Ames test; assay type: toxicity, organism-based; details: salmonella enterica subsp. enterica serovar typhimurium
[5] = Electrochemical behavior of the compound assessed as redox potential corrected toward normal hydrogen electrode at 10^-3 mol/L by cyclic voltammetry; details: 1000 µM
[6] = system: Leishmania donovani; test: Antileishmanial activity against promastigote stage of Leishmania donovani LdBOB over-expressing NTR1 assessed as inhibition of parasite growth after 72 hrs by resazurin assay; assay type: functional, organism-based
Method in brief: (§1)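 LdBOB promastigotes (from MHOM/SD/62/1S-CL2D) grown at 26 °C in modified M199. NTR1- and NTR2-overexpressing lines kept in nourseothricin 100 µg/mL. Triplicate 10 mL cultures seeded at 5 × 10⁴ parasites/mL and exposed to drug for 72 h. 50 µM resazurin added, fluorescence (ex 528/em 590 nm) read after 4 h. Background-corrected data fitted to two-parameter EC50 equation. Experiments were run at least twice; values are mean plus standard deviation.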

[7] = system: Trypanosoma brucei brucei; test: Antitrypanosomal activity against trypomastigote stage of Trypanosoma brucei brucei S427 over-expressing NTR1 assessed as parasite growth inhibition after 72 hrs by haemocytometer; assay type: functional, organism-based; details: S427, 72 h
[8] = system: Leishmania donovani; test: Antileishmanial activity against amastigote stage of Leishmania donovani MHOM/IN/00/DEVI infected in human THP1 cells assessed as inhibition of parasite infection after 120 hrs by Giemsa staining-based microscopic method; assay type: functional, organism-based; details: THP-1, 120 h
Method in brief: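 THP-1 cells differentiated with PMA (50 ng/mL final), 48 h at 37 °C, 6% CO2, then infected 10:1 with promastigotes acid-primed 24 h at 27 °C in Schneider 20% FCS pH 5.4. After 24 h, compounds in DMSO (<0.5% v/v) added in duplicate for 120 h. Methanol fixation and Giemsa staining; ≥200 cells counted. IC50 is the concentration halving infected macrophages, nonlinear regression, mean of three independent experiments.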

[9] = Metabolic stability in CD1 mouse liver microsomes at 20 mins by LC-MS method; assay type: ADME, microsome
Method in brief: (§2)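 Duplicate incubations with female CD-1 mouse microsomes at 37 °C in 50 mM phosphate pH 7.4 with MgCl2 5 mM, NADP 1 mM, G6PDH 0.4 U/mL and glucose-6-phosphate 5 mM. Samples at 0, 5, 10, 20, 30 and 40 min quenched with 4 vol acetonitrile containing internal standard, then LC-MS/MS.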

[10] = system: Salmonella typhimurium; test: Mutagenicity in Salmonella typhimurium TA100 at […] preincubated for 1 hr with S9 mix followed by addition of molten top agar and measured 48 hrs post dark incubation by Ames test; assay type: toxicity, organism-based; details: salmonella enterica subsp. enterica serovar typhimurium
[11] = Metabolic stability in CD1 mouse liver microsomes at 30 mins by LC-MS method; assay type: ADME, microsome; details: 0.5 h; method in brief: as §2
[12] = system: THP-1; test: Cytotoxicity against human THP1 cells assessed as decrease in cell viability after 72 hrs by MTT assay; assay type: cell-based; details: thp-1, 72 h
Method in brief: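 PMA-differentiated THP-1 (50 ng/mL final), 10⁶ cells/mL in complete RPMI, 48 h. Compounds in DMSO (<0.5% v/v) for 72 h at 37 °C. MTT 0.5 mg/mL for 2 h, formazan dissolved in DMSO, A570 with 630 nm reference. Viability expressed as percent of untreated control; doxorubicin as positive control; 50% cytotoxic concentration from dose–response curve.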

[13] = Metabolic stability in CD1 mouse liver microsomes at 10 mins by LC-MS method; assay type: ADME, microsome; method in brief: as §2
[14] = system: Salmonella typhimurium; test: Mutagenicity in Salmonella typhimurium TA102 at […] preincubated for 1 hr with S9 mix followed by addition of molten top agar and measured 48 hrs post dark incubation by Ames test; assay type: toxicity, organism-based; details: salmonella enterica subsp. enterica serovar typhimurium
[15] = system: Salmonella typhimurium; test: Mutagenicity in Salmonella typhimurium TA98 at […] preincubated for 1 hr with S9 mix followed by addition of molten top agar and measured 48 hrs post dark incubation by Ames test; assay type: toxicity, organism-based; details: salmonella enterica subsp. enterica serovar typhimurium
[16] = Half life in CD1 mouse liver microsomes by LC-MS method; assay type: ADME, microsome; method in brief: as §2
[17] = system: Trypanosoma brucei brucei; test: Antitrypanosomal activity against wild type trypomastigote stage of Trypanosoma brucei brucei S427 assessed as parasite growth inhibition after 72 hrs by haemocytometer; assay type: functional, organism-based; details: S427, 72 h
[18] = system: Leishmania donovani; test: Selectivity ratio of IC50 for wild type promastigote stage of Leishmania donovani LdBOB to IC50 for promastigote stage of Leishmania donovani LdBOB over-expressing NTR1; assay type: functional
[19] = system: Leishmania donovani; test: Antileishmanial activity against wild type promastigote stage of Leishmania donovani LdBOB assessed as inhibition of parasite growth after 72 hrs by resazurin assay; assay type: functional, organism-based; method in brief: as §1
[20] = Metabolic stability in CD1 mouse liver microsomes at 5 mins by LC-MS method; assay type: ADME, microsome; method in brief: as §2
[21] = system: Leishmania donovani; test: Antileishmanial activity against promastigote stage of Leishmania donovani LdBOB over-expressing NTR2 assessed as inhibition of parasite growth after 72 hrs by resazurin assay; assay type: functional, organism-based; method in brief: as §1
[22] = biological target: T1, serum albumin (Homo sapiens, UniProt P02768); test: Binding affinity to human serum albumin after 4 hrs by LC-MS method; assay type: ADME; details: read-out: PB (converted)
[23] = system: HepG2; test: Genotoxicity in human HepG2 cells at 1 to 40 uM after 2 to 72 hrs by comet assay; assay type: toxicity, cell-based; details: hepg2, 40 µM
Method in brief: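 Alkaline comet assay in HepG2 cells exposed 2 or 72 h to 1, 10, 20 or 40 µM. Cells embedded in 0.7% low-melting agarose, lysed 18 h at 4 °C at pH 10, electrophoresed 24 min at 0.8 V/cm at pH >13, then SYBR Gold stained. % tail DNA is the median of 200 cells (50 per deposit, 4 deposits). 1 mM methylmethanesulfonate as positive control.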

[24] = Metabolic stability in CD1 mouse liver microsomes at 40 mins by LC-MS method; assay type: ADME, microsome; method in brief: as §2
[25] = biological target: T1, serum albumin; test: (§3) Binding affinity to human serum albumin assessed as fraction unbound after 4 hrs by LC-MS method; assay type: ADME; details: human serum albumin
[26] = biological target: Albumin (Homo sapiens, UniProt P02768); test: as §3; assay type: ADME; details: isolated protein, 4 h
Sequence of Albumin (P02768 whole entry): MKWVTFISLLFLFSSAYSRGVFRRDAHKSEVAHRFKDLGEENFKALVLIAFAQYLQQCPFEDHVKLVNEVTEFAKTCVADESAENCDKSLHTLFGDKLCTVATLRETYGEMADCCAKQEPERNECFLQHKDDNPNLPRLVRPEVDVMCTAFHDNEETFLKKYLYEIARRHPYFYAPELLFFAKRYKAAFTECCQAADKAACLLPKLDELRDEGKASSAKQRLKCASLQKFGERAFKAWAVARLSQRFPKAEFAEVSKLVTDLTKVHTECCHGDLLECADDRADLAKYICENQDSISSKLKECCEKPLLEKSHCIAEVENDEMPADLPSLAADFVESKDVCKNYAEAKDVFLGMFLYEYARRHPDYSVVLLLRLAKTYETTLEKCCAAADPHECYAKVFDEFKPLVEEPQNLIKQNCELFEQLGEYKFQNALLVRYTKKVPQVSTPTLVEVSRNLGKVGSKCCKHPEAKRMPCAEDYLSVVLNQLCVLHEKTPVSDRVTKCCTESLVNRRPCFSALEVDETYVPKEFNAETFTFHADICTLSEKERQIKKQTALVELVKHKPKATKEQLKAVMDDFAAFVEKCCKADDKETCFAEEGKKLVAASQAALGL

T1 sequence (P02768 whole entry): as above

Structure (SMILES): Nc1cccc2cc(Br)c(=O)[nH]c12
- IC50 [1]: > 50 µM
- IC50 [2]: > 50 µM
- CC50 [3]: > 100 µM

Structure (SMILES): O=c1[nH]c2c([N+](=O)[O-])cccc2cc1Br
- Activity ([4]; 250 µM): Toxic
- Activity ([4]; 2500 µM): Toxic
- Activity [5]: -0.45 V
- IC50 [6]: 0.47 µM
- IC50 [7]: 3.9 µM
- IC50 [8]: 18 µM
- IC50 [1]: 1.9 µM
- Stability [9]: 802 pmol/mL
- Activity ([10]; 250 µM): Toxic
- Activity ([10]; 2500 µM): Toxic
- Stability [11]: 780 pmol/mL
- CC50 [12]: 72 µM
- Stability [13]: 869 pmol/mL
- Activity ([14]; 250 µM): Non-Toxic
- Activity ([14]; 2500 µM): Toxic
- Activity ([15]; 250 µM): Toxic
- Activity ([15]; 2500 µM): Toxic
- t1/2 [16]: > 40 min
- IC50 [17]: 17.7 µM
- Ratio IC50 [18]: 10
- IC50 [2]: 7.1 µM
- CC50 [3]: 92 µM
- IC50 [19]: 5.9 µM
- Stability [20]: 861 pmol/mL
- IC50 [21]: 4.6 µM
- fraction unbound at 4 h [22]: 0.078
- Activity [23]: Non-Toxic
- Stability [24]: 772 pmol/mL
- fraction unbound at 4 h [25]: 0.078
- logFu [26]: -1.11

Structure (SMILES): O=c1cc(CO)c2cccc([N+](=O)[O-])c2[nH]1
- IC50 [1]: 38.3 µM
- IC50 [2]: 23.4 µM
- CC50 [3]: > 100 µM

Structure (SMILES): Cc1cc([N+](=O)[O-])c2[nH]c(=O)ccc2c1
- Activity [5]: -0.56 V
- IC50 [1]: 2.1 µM
- IC50 [2]: 23 µM
- CC50 [3]: > 100 µM

Structure (SMILES): O=c1[nH]c2c([N+](=O)[O-])cccc2cc1Cl
- Activity [5]: -0.47 V
- IC50 [1]: 1.2 µM
- IC50 [2]: 16 µM
- CC50 [3]: 85 µM

Structure (SMILES): NCCOCCOCCNCc1cc(=O)[nH]c2c([N+](=O)[O-])cccc12
- IC50 [1]: 7.6 µM
- IC50 [2]: > 100 µM
- CC50 [3]: > 100 µM

Structure (SMILES): CC(=O)Nc1ccc2cccnc2c1[N+](=O)[O-]
- Activity [5]: -0.86 V
- IC50 [1]: 10.8 µM
- IC50 [2]: > 100 µM
- CC50 [3]: > 100 µM

Structure (SMILES): COc1cc([N+](=O)[O-])c2[nH]c(=O)ccc2c1
- Activity [5]: -0.58 V
- IC50 [1]: > 50 µM
- IC50 [2]: > 100 µM
- CC50 [3]: > 100 µM

Structure (SMILES): Cc1ccc([N+](=O)[O-])c2[nH]c(=O)ccc12
- Activity [5]: -0.58 V
- IC50 [1]: 29.1 µM
- IC50 [2]: 25.2 µM
- CC50 [3]: > 100 µM

Structure (SMILES): C[C@@H]1[C@H](O)[C@@H](C)/C=C/C=C/C=C/C=C/C=C/C=C/C=C/[C@H](O[C@@H]2O[C@H](C)[C@@H](O)[C@H](N)[C@@H]2O)C[C@@H]2O[C@](O)(C[C@@H](O)C[C@@H](O)[C@H](O)CC[C@@H](O)C[C@@H](O)CC(=O)O[C@H]1C)C[C@H](O)[C@H]2C(=O)O [AMPHOTERICIN B]
- IC50 [8]: 0.4 µM
- CC50 [12]: 3.6 µM
- IC50 [2]: 0.06 µM

Structure (SMILES): NC(=O)N1c2ccccc2C=Cc2ccccc21 [CARBAMAZEPINE]
- fraction unbound at 4 h [22]: 0.276
- fraction unbound at 4 h [25]: 0.276
- logFu [26]: -0.56

Structure (SMILES): NCCC[C@](N)(C(=O)O)C(F)F [EFLORNITHINE, (S)-]
- IC50 [1]: 15.8 µM
- CC50 [3]: > 100 µM

Structure (SMILES): CSc1ccc(OCc2ncc([N+](=O)[O-])n2C)cc1 [FEXINIDAZOLE]
- IC50 [8]: > 50 µM
- IC50 [1]: 0.4 µM
- CC50 [12]: > 62.5 µM
- IC50 [2]: 3.4 µM
- CC50 [3]: > 200 µM

Structure (SMILES): CCCCCCCCCCCCCCCCOP(=O)([O-])OCC[N+](C)(C)C [MILTEFOSINE]
- IC50 [8]: 5.4 µM
- CC50 [12]: > 40 µM
- IC50 [2]: 0.8 µM

Structure (SMILES): O=[N+]([O-])c1ccccc1 [NITROBENZENE]
- Activity [5]: -0.85 V
- IC50 [1]: > 50 µM
- IC50 [2]: > 100 µM
- CC50 [3]: > 100 µM

Structure (SMILES): Cc1ccc(C(=O)Nc2ccc(S(=O)(=O)O)c3cc(S(=O)(=O)O)cc(S(=O)(=O)O)c23)cc1NC(=O)c1cccc(NC(=O)Nc2cccc(C(=O)Nc3cc(C(=O)Nc4ccc(S(=O)(=O)O)c5cc(S(=O)(=O)O)cc(S(=O)(=O)O)c45)ccc3C)c2)c1 [SURAMIN]
- CC50 [3]: > 100 µM
